According to ChEMBL document CHEMBL1154290, “Synthesis and in vitro autoradiographic evaluation of a novel high-affinity radioiodinated ligand for imaging brain cannabinoid subtype-1 receptors” (Bioorg Med Chem Lett, 2009):
Each block holds one molecule with its values, some of them ahead of it.

Tests used:
[1] = biological target: Alpha-1B adrenergic receptor (Homo sapiens) (UniProt P35368); test: Displacement of [3H]Prazosin from alpha-1B adrenergic receptor at 10 uM by scintillation counting; details: tested as the 125I-labelled form
Summary of the method: (§1)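 Receptor-panel selectivity screen: test ligand at a single 10 μM concentration. Each site is assayed by inhibition of binding of its radioligand, read out as percent inhibition (n = 4).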

[2] = biological target: Alpha-2A adrenergic receptor (Homo sapiens) (UniProt P08913); test: Displacement of [3H]Clonidine from alpha-2A adrenergic receptor at 10 uM by scintillation counting; details: tested as the 125I-labelled form; summary of the method: as §1
[3] = biological target: Alpha-2B adrenergic receptor (Homo sapiens) (UniProt P18089); test: Displacement of [3H]Clonidine from alpha-2B adrenergic receptor at 10 uM by scintillation counting; details: tested as the 125I-labelled form; summary of the method: as §1
[4] = biological target: Beta-1 adrenergic receptor (Homo sapiens) (UniProt P08588); test: Displacement of [125I]Iodopindolol from beta-1 adrenergic receptor at 10 uM by scintillation counting; details: tested as the 125I-labelled form
[5] = biological target: Beta-2 adrenergic receptor (Homo sapiens) (UniProt P07550); test: Displacement of [125I]Iodopindolol from beta2 adrenergic receptor at 10 uM by scintillation counting; details: tested as the 125I-labelled form
[6] = biological target: Beta-3 adrenergic receptor (Homo sapiens) (UniProt P13945); test: Displacement of [125I]Iodopindolol from beta3 adrenergic receptor at 10 uM by scintillation counting; details: tested as the 125I-labelled form
Beta-3 adrenergic receptor (Homo sapiens), sequence (P13945 whole entry, looked up): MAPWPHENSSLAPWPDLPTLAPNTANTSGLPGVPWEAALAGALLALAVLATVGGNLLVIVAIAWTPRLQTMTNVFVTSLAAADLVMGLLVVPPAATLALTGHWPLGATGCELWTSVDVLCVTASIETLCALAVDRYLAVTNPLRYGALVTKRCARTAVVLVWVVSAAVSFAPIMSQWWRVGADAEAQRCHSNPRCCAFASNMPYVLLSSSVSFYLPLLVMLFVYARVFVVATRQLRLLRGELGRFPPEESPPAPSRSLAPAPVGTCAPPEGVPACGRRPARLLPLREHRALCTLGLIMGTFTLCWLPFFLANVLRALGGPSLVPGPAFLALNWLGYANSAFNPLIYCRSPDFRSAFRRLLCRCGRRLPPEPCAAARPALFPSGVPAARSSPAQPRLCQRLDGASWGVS

[7] = biological target: D(1A) dopamine receptor (Homo sapiens) (UniProt P21728); test: Displacement of [3H]SCH233930 from dopamine D 1 ( receptor) at 10 uM by scintillation counting; details: tested as the 125I-labelled form; summary of the method: as §1
D(1A) dopamine receptor (Homo sapiens), sequence (P21728 whole entry): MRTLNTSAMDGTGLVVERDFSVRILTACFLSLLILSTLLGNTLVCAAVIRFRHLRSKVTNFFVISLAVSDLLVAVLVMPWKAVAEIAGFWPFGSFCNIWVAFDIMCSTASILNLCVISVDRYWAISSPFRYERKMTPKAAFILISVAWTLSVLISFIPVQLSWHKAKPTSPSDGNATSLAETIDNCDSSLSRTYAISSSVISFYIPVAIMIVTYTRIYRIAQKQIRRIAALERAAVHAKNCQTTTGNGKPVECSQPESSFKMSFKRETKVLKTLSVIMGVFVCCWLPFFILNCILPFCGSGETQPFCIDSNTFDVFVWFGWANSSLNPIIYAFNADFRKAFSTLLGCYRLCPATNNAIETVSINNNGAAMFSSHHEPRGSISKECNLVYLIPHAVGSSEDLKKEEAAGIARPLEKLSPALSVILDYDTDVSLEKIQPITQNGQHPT

[8] = biological target: D(2) dopamine receptor (Homo sapiens) (UniProt P14416); test: Displacement of [3H]N-methylspiperone from dopamine D 2( receptor) at 10 uM by scintillation counting; details: tested as the 125I-labelled form; summary of the method: as §1
[9] = biological target: D(3) dopamine receptor (Homo sapiens) (UniProt P35462); test: Displacement of [3H]N-methylspiperone from dopamine D 3 ( receptor) at 10 uM by scintillation counting; details: tested as the 125I-labelled form; summary of the method: as §1
[10] = biological target: D(4) dopamine receptor (Homo sapiens) (UniProt P21917); test: Displacement of [3H]N-methylspiperone from dopamine D 4 ( receptor) at 10 uM by scintillation counting; details: tested as the 125I-labelled form; summary of the method: as §1
[11] = biological target: Delta-type opioid receptor (Homo sapiens) (UniProt P41143); test: Displacement of [3H]DADLE from delta opioid receptor at 10 uM by scintillation counting; details: tested as the 125I-labelled form; summary of the method: as §1
Delta-type opioid receptor (Homo sapiens), sequence (P41143 whole entry): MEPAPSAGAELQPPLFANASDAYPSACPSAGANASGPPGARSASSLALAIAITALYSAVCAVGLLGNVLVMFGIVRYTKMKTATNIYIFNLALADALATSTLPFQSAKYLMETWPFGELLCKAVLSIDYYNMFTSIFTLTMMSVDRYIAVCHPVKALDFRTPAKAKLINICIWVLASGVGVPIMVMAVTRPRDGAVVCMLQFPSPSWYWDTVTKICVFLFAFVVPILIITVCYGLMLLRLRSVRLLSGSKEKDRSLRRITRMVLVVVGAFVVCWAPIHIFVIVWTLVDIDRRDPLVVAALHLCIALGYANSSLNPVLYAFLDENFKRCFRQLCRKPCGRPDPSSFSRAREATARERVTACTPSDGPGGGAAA

[12] = biological target: Histamine H1 receptor (Homo sapiens) (UniProt P35367); test: Displacement of [3H]Pyrilamine from histamine H1 (receptor) at 10 uM by scintillation counting; details: tested as the 125I-labelled form; summary of the method: as §1
[13] = biological target: Histamine H2 receptor (Homo sapiens) (UniProt P25021); test: Displacement of [3H]Pyrilamine from histamine H2 (receptor) at 10 uM by scintillation counting; details: tested as the 125I-labelled form; summary of the method: as §1
[14] = biological target: Histamine H3 receptor (Homo sapiens) (UniProt Q9Y5N1); test: Displacement of [3H]alpha-methylhistamine from histamine H3 (receptor) at 10 uM by scintillation counting; details: tested as the 125I-labelled form; summary of the method: as §1
Histamine H3 receptor (Homo sapiens), sequence (Q9Y5N1 whole entry): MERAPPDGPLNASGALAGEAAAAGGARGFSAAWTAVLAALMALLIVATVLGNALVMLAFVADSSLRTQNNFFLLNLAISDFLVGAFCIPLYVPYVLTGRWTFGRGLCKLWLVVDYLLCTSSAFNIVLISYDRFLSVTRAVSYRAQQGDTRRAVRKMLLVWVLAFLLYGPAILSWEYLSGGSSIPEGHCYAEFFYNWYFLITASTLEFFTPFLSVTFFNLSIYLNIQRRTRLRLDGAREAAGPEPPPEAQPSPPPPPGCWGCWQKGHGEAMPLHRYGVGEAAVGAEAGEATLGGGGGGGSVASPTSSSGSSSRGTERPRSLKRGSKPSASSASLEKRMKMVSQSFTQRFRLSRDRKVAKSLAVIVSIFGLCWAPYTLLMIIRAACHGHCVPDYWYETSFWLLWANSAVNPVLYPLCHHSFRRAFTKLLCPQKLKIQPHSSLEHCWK

[15] = biological target: Histamine H4 receptor (Homo sapiens) (UniProt Q9H3N8); test: Displacement of [3H]Histamine from histamine H4 (receptor) at 10 uM by scintillation counting; details: tested as the 125I-labelled form; summary of the method: as §1
[16] = biological target: Muscarinic acetylcholine receptor M1 (Homo sapiens) (UniProt P11229); test: Displacement of [3H]QNB from Muscarinic acetylcholine receptor M1 at 10 uM by scintillation counting; details: tested as the 125I-labelled form; summary of the method: as §1
[17] = biological target: Muscarinic acetylcholine receptor M2 (Homo sapiens) (UniProt P08172); test: Displacement of [3H]QNB from Muscarinic acetylcholine receptor M2 at 10 uM by scintillation counting; details: tested as the 125I-labelled form; summary of the method: as §1
[18] = biological target: Muscarinic acetylcholine receptor M3 (Homo sapiens) (UniProt P20309); test: Displacement of [3H]QNB from Muscarinic acetylcholine receptor M3 at 10 uM by scintillation counting; details: tested as the 125I-labelled form; summary of the method: as §1
[19] = biological target: Muscarinic acetylcholine receptor M4 (Homo sapiens) (UniProt P08173); test: Displacement of [3H]QNB from Muscarinic acetylcholine receptor M4 at 10 uM by scintillation counting; details: tested as the 125I-labelled form; summary of the method: as §1
Muscarinic acetylcholine receptor M4 (Homo sapiens), sequence (P08173 whole entry): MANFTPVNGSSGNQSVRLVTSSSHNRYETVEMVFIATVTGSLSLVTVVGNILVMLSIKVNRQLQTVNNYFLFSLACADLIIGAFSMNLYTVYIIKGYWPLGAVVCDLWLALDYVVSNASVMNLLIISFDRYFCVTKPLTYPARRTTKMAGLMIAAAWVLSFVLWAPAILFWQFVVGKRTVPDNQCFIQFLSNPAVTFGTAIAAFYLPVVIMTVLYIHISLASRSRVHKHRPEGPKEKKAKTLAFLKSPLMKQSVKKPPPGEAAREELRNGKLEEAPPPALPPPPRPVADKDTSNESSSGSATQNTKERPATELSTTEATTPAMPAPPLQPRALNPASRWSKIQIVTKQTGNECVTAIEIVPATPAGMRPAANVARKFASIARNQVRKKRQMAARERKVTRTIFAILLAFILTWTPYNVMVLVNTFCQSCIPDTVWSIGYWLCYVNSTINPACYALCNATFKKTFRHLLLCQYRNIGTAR

[20] = biological target: Muscarinic acetylcholine receptor M5 (Homo sapiens) (UniProt P08912); test: Displacement of [3H]QNB from Muscarinic acetylcholine receptor M5 at 10 uM by scintillation counting; details: tested as the 125I-labelled form; summary of the method: as §1
Muscarinic acetylcholine receptor M5 (Homo sapiens), sequence (P08912 whole entry): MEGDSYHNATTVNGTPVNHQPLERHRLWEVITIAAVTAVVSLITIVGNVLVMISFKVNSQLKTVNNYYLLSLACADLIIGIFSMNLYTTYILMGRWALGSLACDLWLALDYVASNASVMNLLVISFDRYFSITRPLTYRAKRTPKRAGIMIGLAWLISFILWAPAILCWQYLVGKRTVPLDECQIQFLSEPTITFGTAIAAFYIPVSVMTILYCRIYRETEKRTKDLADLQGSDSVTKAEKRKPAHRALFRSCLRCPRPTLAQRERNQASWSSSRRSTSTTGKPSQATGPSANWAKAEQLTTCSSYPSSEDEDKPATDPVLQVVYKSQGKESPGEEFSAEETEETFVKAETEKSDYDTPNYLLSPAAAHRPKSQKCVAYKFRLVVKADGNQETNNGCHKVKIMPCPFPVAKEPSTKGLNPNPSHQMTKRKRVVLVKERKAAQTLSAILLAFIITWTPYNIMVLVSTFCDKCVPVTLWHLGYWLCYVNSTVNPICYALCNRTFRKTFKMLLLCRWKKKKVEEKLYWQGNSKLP

[21] = biological target: Sodium-dependent noradrenaline transporter (Homo sapiens) (UniProt P23975); test: Displacement of [3H]Nisoxetine from NET at 10 uM by scintillation counting; details: tested as the 125I-labelled form; summary of the method: as §1
[22] = biological target: Sodium-dependent serotonin transporter (Homo sapiens) (UniProt P31645); test: Displacement of [3H]Citalopram from SERT at 10 uM by scintillation counting; details: tested as the 125I-labelled form; summary of the method: as §1
[23] = biological target: Sigma non-opioid intracellular receptor 1 (Homo sapiens) (UniProt Q99720); test: Displacement of [3H]Pentazocine from sigma1 opioid receptor at 10 uM by scintillation counting; details: tested as the 125I-labelled form; summary of the method: as §1
Sigma non-opioid intracellular receptor 1 (Homo sapiens), sequence (Q99720 whole entry): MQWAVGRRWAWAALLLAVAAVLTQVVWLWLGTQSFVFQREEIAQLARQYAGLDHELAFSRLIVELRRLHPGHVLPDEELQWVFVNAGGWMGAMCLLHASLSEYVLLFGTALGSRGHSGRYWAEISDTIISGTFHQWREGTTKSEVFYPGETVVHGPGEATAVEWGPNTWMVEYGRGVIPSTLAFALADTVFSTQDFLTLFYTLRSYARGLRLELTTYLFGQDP

[24] = Displacement of [3H]DTG from […] opioid receptor at 10 uM by scintillation counting; details: tested as the 125I-labelled form; summary of the method: as §1
[25] = biological target: Vasopressin V1a receptor (Homo sapiens) (UniProt P37288); test: Displacement of [3H]vasopressin from vasopressin1A receptor at 10 uM by scintillation counting; details: tested as the 125I-labelled form; summary of the method: as §1
[26] = biological target: Vasopressin V1b receptor (Homo sapiens) (UniProt P47901); test: Displacement of [3H]vasopressin from vasopressin1B receptor at 10 uM by scintillation counting; details: tested as the 125I-labelled form; summary of the method: as §1
[27] = biological target: Vasopressin V2 receptor (Homo sapiens) (UniProt P30518); test: Displacement of [3H]vasopressin from vasopressin2 receptor at 10 uM by scintillation counting; details: tested as the 125I-labelled form; summary of the method: as §1
Vasopressin V2 receptor (Homo sapiens), sequence (P30518 whole entry): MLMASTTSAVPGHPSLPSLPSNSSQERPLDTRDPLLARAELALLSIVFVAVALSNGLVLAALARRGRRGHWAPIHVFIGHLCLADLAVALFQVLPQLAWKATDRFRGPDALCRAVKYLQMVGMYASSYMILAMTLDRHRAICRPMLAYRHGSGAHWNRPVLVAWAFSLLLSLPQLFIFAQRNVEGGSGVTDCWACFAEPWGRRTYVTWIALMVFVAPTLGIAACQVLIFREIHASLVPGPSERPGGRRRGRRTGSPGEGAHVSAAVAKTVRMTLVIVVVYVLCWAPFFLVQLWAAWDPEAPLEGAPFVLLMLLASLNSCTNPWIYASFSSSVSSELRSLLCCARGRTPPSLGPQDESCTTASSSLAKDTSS

[28] = biological target: 5-hydroxytryptamine receptor 1B (Homo sapiens) (UniProt P28222); test: Displacement [3H]GR127543 from 5HT1B (receptor) at 10 uM by scintillation counting; details: tested as the 125I-labelled form; summary of the method: as §1
[29] = biological target: 5-hydroxytryptamine receptor 2C (Homo sapiens) (UniProt P28335); test: Inhibition of radioligand binding to 5HT1C (receptor) at 10 uM; details: tested as the 125I-labelled form; summary of the method: as §1
5-hydroxytryptamine receptor 2C (Homo sapiens), sequence (P28335 whole entry): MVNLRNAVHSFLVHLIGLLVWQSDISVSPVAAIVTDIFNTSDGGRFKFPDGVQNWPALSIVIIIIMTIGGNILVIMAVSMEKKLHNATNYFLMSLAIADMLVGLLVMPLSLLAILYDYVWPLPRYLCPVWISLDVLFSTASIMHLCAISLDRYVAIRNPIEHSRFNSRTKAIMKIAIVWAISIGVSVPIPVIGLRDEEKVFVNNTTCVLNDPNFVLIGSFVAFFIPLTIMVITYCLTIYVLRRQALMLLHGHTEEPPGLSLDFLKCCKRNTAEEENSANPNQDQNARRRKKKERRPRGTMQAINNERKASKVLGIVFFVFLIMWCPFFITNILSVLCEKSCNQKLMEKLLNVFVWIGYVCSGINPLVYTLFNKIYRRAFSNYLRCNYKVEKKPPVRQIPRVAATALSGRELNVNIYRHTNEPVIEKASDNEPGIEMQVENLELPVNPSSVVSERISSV

[30] = biological target: 5-hydroxytryptamine receptor 1D (Homo sapiens) (UniProt P28221); test: Displacement [3H]GR127543 from 5HT1D (receptor) at 10 uM by scintillation counting; details: tested as the 125I-labelled form; summary of the method: as §1
[31] = biological target: 5-hydroxytryptamine receptor 1E (Homo sapiens) (UniProt P28566); test: Displacement of [3H]5-HT from 5HT1E (receptor) at 10 uM by scintillation counting; details: tested as the 125I-labelled form; summary of the method: as §1
[32] = biological target: 5-hydroxytryptamine receptor 2A (Homo sapiens) (UniProt P28223); test: Displacement of [3H]Ketanserin from 5HT2A (receptor) at 10 uM by scintillation counting; details: tested as the 125I-labelled form; summary of the method: as §1
[33] = biological target: 5-hydroxytryptamine receptor 2B (Homo sapiens) (UniProt P41595); test: Displacement of [3H]LSD from 5HT2B (receptor) at 10 uM by scintillation counting; details: tested as the 125I-labelled form; summary of the method: as §1
[34] = biological target: 5-hydroxytryptamine receptor 2C (Homo sapiens) (UniProt P28335); test: Displacement of [3H]Mesulergine from 5HT2C (receptor) at 10 uM by scintillation counting; details: tested as the 125I-labelled form; summary of the method: as §1
[35] = biological target: 5-hydroxytryptamine receptor 3A (Homo sapiens) (UniProt P46098); test: Displacement of [3H]LY278584 from 5HT3 (receptor) at 10 uM by scintillation counting; details: tested as the 125I-labelled form; summary of the method: as §1
5-hydroxytryptamine receptor 3A (Homo sapiens), sequence (P46098 whole entry): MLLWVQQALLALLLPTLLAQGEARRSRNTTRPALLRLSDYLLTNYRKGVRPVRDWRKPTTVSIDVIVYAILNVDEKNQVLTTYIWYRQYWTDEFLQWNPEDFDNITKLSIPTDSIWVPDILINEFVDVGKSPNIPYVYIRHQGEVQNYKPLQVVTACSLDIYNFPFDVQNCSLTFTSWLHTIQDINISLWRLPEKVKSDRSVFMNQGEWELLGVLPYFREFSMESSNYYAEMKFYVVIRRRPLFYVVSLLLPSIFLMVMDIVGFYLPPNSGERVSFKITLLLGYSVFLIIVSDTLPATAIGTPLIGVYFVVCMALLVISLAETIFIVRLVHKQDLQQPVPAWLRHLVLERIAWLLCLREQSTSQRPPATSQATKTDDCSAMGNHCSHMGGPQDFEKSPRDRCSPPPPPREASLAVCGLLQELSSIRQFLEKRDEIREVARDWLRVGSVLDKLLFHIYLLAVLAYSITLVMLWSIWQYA

[36] = biological target: 5-hydroxytryptamine receptor 5A (Homo sapiens) (UniProt P47898); test: Displacement of [3H]LSD from 5HT5A (receptor) at 10 uM by scintillation counting; details: tested as the 125I-labelled form; summary of the method: as §1
[37] = biological target: 5-hydroxytryptamine receptor 6 (Homo sapiens) (UniProt P50406); test: Displacement of [3H]LSD from 5HT6 (receptor) at 10 uM by scintillation counting; details: tested as the 125I-labelled form; summary of the method: as §1
[38] = biological target: 5-hydroxytryptamine receptor 7 (Homo sapiens) (UniProt P34969); test: Displacement of [3H]LSD from 5HT7 (receptor) at 10 uM by scintillation counting; details: tested as the 125I-labelled form; summary of the method: as §1
[39] = biological target: Alpha-1A adrenergic receptor (Homo sapiens) (UniProt P35348); test: Displacement of [3H]Prazosin from alpha-1A adrenergic receptor at 10 uM by scintillation counting; details: tested as the 125I-labelled form; summary of the method: as §1
Cannabinoid receptor 1 = Cannabinoid receptor 1 (Homo sapiens, UniProt P21554)
Cannabinoid receptor 2 = Cannabinoid receptor 2 (Homo sapiens, UniProt P34972); test: Displacement of [3H]CP-55940 from CB2 receptor by scintillation counting
Summary of the method: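 CB2 affinity given as Ki from radioligand displacement, reported as mean ± SD of three determinations.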

[40] = biological target: 5-hydroxytryptamine receptor 1A (Homo sapiens, UniProt P08908); test: Displacement of [3H]8OH-DPAT from 5HT1A receptor at 10 uM by scintillation counting
[41] = biological target: Alpha-2C adrenergic receptor (Homo sapiens, UniProt P18825); test: Displacement of [125I]Iodoclonidine from alpha-2C adrenergic receptor at 10 uM by scintillation counting
Alpha-2C adrenergic receptor, sequence (P18825 whole entry): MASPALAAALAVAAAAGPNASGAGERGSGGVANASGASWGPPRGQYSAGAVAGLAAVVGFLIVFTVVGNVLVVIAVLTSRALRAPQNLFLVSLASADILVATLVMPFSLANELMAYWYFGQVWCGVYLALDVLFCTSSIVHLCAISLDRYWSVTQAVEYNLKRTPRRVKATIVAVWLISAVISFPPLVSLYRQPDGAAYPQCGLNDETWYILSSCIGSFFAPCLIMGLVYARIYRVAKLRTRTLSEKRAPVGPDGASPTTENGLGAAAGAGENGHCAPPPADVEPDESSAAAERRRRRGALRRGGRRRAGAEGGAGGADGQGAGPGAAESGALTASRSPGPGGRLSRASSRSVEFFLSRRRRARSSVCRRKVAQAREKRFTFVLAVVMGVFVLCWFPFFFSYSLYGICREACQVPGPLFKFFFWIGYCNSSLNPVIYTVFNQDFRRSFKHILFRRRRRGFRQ

[42] = biological target: Kappa-type opioid receptor (Homo sapiens, UniProt P41145); test: Displacement of [3H]U69593 from kappa opioid receptor at 10 uM by scintillation counting
Mu-type opioid receptor = Mu-type opioid receptor (Homo sapiens, UniProt P35372); test: Displacement of [3H]DAMGO from mu opioid at 10 uM by scintillation counting
Translocator protein = Translocator protein (Homo sapiens, UniProt P30536); test: Displacement of [3H]PK11195 from TSPO at 10 uM by scintillation counting
Translocator protein, sequence (P30536 whole entry): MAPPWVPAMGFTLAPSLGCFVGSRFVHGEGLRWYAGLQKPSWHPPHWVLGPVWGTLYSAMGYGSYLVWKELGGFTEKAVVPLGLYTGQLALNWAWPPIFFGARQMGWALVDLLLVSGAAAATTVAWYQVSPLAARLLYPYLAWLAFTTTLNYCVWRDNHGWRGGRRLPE

inhibition [1]: < 50%
inhibition [2]: < 50%
inhibition [3]: < 50%
inhibition [4]: < 50%
inhibition [5]: < 50%
inhibition [6]: < 50%
inhibition [7]: < 50%
inhibition [8]: < 50%
inhibition [9]: < 50%
inhibition [10]: < 50%
inhibition [11]: < 50%
inhibition [12]: < 50%
inhibition [13]: < 50%
inhibition [14]: < 50%
inhibition [15]: < 50%
inhibition [16]: < 50%
inhibition [17]: < 50%
inhibition [18]: < 50%
inhibition [19]: < 50%
inhibition [20]: < 50%
inhibition [21]: < 50%
inhibition [22]: < 50%
inhibition [23]: < 50%
inhibition [24]: < 50%
inhibition [25]: < 50%
inhibition [26]: < 50%
inhibition [27]: < 50%
inhibition [28]: < 50%
inhibition [29]: < 50%
inhibition [30]: < 50%
inhibition [31]: < 50%
inhibition [32]: < 50%
inhibition [33]: < 50%
inhibition [34]: < 50%
inhibition [35]: < 50%
inhibition [36]: < 50%
inhibition [37]: < 50%
inhibition [38]: < 50%
inhibition [39]: < 50%
Compound: COc1ccc(-c2c(C#N)c(C(=O)NN3CCCCC3)nn2-c2ccccc2I)cc1

Ki (Cannabinoid receptor 1): 0.0034 µM
Ki (Cannabinoid receptor 2): 0.548 µM
Ki [40]: 0.0935 µM
Ki [41]: > 10 µM
Ki [42]: 1.48 µM
Ki (Mu-type opioid receptor): 1.5 µM
Ki (Translocator protein): 3.17 µM
Compound: COc1ccc(-c2c(C#N)c(C(=O)NN3CCCCC3)nn2-c2ccccc2[125I])cc1
